Compound activity deposited in PubChem by several laboratories.
H9c2 TAG inh: triacylglycerol accumulation inhibition; H9c2 cells, Nile Red lipid (TAG) fluorescence; cells loaded with 200 µM oleic acid; AID 651582; inhibition, % at 12.5 µM; 230,000 tested, 0.66% active;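 active = pattern-corrected inhibition of lipid staining of at least 50% with the nuclear-stain viability signal not falling by more than 50%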
B2AR ag: activates human beta-2 adrenergic receptor causing internalization. Am2.2-beta2AR cells, FAP receptor internalization, flow cytometry. 340,000 tested, 0.43% active. AID 504454. response, % (no concentration beside the values). P07550;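 active = response above a set limit, near 3 SD of response in nonfluorescent compounds, cut at about 42% in these data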
Arr AP2 block: inhibitors of human beta-arrestin and AP2 interaction; FITC-arrestin peptide / GST-AP2 beads, flow cytometry; AP2 beta2 appendage carries R879A mutation; inhibition, % at 10 µM; 340,000 tested, 0.31% active; AID 504490;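 active = inhibition above a set limit, near 3 SD of compounds lacking own fluorescence, cut at about 54% in these data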
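System: GST-AP2 R879A bound to glutathione beads, E. coli-expressed. Also added: 50 nM FITC-arrestin peptide. Schedule: compound with beads 12 min RT, then probe 1 h RT. Signal: bead flow cytometry, FITC channel. Read-out basis: percent response.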
GRK2 aptamer HTS: inhibitors of human GRK2 displacing RNA aptamer. P25098. bead flow cytometry, FAM-aptamer displacement from GRK2. inhibition of aptamer binding, % at 10 µM. 330,000 tested, 0.59% active;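 active = inhibition of aptamer binding above 40%, roughly 3 SD of noise, on plates passing a quality check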;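 also: median bead fluorescence of bound FAM aptamer so fluorescent compounds give negative values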
Lipid droplet: modulators of hepatic lipid droplet formation | 240,000 tested, 0.4% active | AID 1656 | AML12 mouse hepatocytes, oleate lipid droplets, BODIPY imaging | inhibition, % at 6.5 µM;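 active = lipid droplet intensity inhibited by at least 50%, with more than 500 cells counted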
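Test system: AML12 hepatocytes (mouse); reagent: oleate loading, 100 µM; dosing: one dose, 6.5 µM compound; incubation: overnight exposure; signal: fluorescence imaging, 20x objective, two fields per well; read-out basis: % inhibition of corrected integrated BODIPY droplet signal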
NTR1 ag: activates human neurotensin receptor 1 | NTR1-U2OS beta-arrestin-GFP spot imaging, agonist mode | activation, % at 20 µM | 330,000 tested, 0.17% active;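 active = activation at or above 40% of the spot to cytoplasm intensity ratio, with at least 20 cells analyzed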
Arr-AP2 CP1: inhibitors of human beta-arrestin and AP2 interaction; shares compounds with Arr AP2 block; GST-AP2 beads, FITC arrestin peptide binding, flow cytometry; GST-fused beta2-adaptin appendage, R879A mutant; inhibition, % at 10 µM; 1,300 tested, 2% active; AID 504908;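 active = inhibition above a set limit, roughly 3 SD of non-fluorescent compound noise, cut at about 38% in these data; inactive = inhibition at or below that limit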;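 also: loss of bead fluorescence from 50 nM FITC arrestin peptide bound to appendage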
GST-FITC bead: disrupts GST binding to glutathione beads, arrestin-AP2 artifact; shares compounds with Arr AP2 block; GST-fluorescein binding to GSH beads, fluorescence, counter-screen; inhibition, % at 10 µM; 1,300 tested, 2% active;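 active = inhibition above 50%, about 3 SD of the inhibition seen with non-fluorescent compounds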;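 also: fluorescein maleimide labelled GST captured on 4 micron glutathione beads; higher means more loss of bead fluorescence from quenching or blocked binding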
Large screens that a line does not name were inactive (follow-up assays come after a bar, where shown). Shown are actives, neighbours in structure and some others; about 2% of the full set was active somewhere.

CCOc1ccc(NC(=O)COC(=O)COc2cccc3c2OC(C)(C)C3)cc1	none
Cn1cnc([N+](=O)[O-])c1Sc1ncnc2nc[nH]c12	none
c1ccc2sc(N3CCOCC3)nc2c1	none (no result: H9c2 TAG inh, Lipid droplet)
O=C(/C=C/c1ccc(F)cc1)Nc1ccc(S(=O)(=O)N2CCOCC2)cc1	Arr AP2 block 54.0 | Arr-AP2 CP1 inactive | GST-FITC bead inactive
COC(=O)C(N)Cc1ccc(O)c(O)c1 (configuration not stated)	Arr AP2 block 80.8 | Arr-AP2 CP1 inactive | GST-FITC bead inactive
CN(C)c1ccc(S(=O)(=O)N2CCCCC2)cc1NC(=O)CN1C(=O)NC2(CCCC2)C1=O	Arr AP2 block 54 (no result: Lipid droplet) | Arr-AP2 CP1 inactive | GST-FITC bead inactive
CC(=O)N/C(=C\c1ccccc1)C(=O)OCCCOC(=O)/C(=C/c1ccccc1)NC(C)=O	none
Cc1ccc(S(=O)(=O)NCc2ccccc2)cc1	Arr AP2 block 55.6 (no result: GRK2 aptamer HTS) | Arr-AP2 CP1 inactive | GST-FITC bead inactive
O=C(Nc1ccc(F)cc1)Nc1nnc(COc2ccccc2F)s1	Arr AP2 block 105.7 | Arr-AP2 CP1 inactive | GST-FITC bead inactive
N#Cc1cccc(C(c2nnnn2C2CCCC2)N2CCC(Cc3ccccc3)CC2)c1 (configuration not stated)	Arr AP2 block 69 | Arr-AP2 CP1 inactive | GST-FITC bead inactive
C/C(=N\NC(=O)c1nnn(-c2nonc2N)c1CSc1ccccc1)c1ccc2c(c1)OCO2	none (no result: H9c2 TAG inh)
O=C(CN1c2ccccc2S(=O)(=O)c2ccccc21)NCc1ccccc1	Arr AP2 block 63.9 (no result: H9c2 TAG inh) | Arr-AP2 CP1 inactive | GST-FITC bead inactive
COCC(=O)Nc1nc2n(n1)C(c1ccc(Cl)cc1)CC(c1ccc(OC)cc1)N2 (configuration not stated)	Arr AP2 block 79.6 (no result: Lipid droplet) | Arr-AP2 CP1 inactive | GST-FITC bead inactive
CC(OC(=O)c1ccc(Cl)nc1)C(=O)NCc1ccc2c(c1)OCO2 (configuration not stated)	Arr AP2 block 61.3 (no result: Lipid droplet) | Arr-AP2 CP1 inactive | GST-FITC bead inactive
CCOc1ccc(-c2c(C(=O)N/N=C/c3cccs3)nnn2-c2nonc2N)cc1	Arr AP2 block 61.1 (no result: H9c2 TAG inh) | Arr-AP2 CP1 inactive | GST-FITC bead inactive
CCOC(=O)N1CCN(C(=O)COC(=O)CNC(=O)c2ccc(Cl)cc2Cl)CC1	none (no result: Lipid droplet)
COc1ccc([N+](=O)[O-])cc1NC(=O)C1C2C=CC(C2)C1C(=O)O (configuration not stated)	none (no result: H9c2 TAG inh)
CCC(CC)NC(=O)C1CCN(c2ccc(S(=O)(=O)N3CCOCC3)cc2[N+](=O)[O-])CC1	none (no result: Lipid droplet)
CCN(CC)CCNC(=O)c1ccc2c(c1NCCO)C(=O)c1ccccc1C2=O	none (no result: B2AR ag, Arr AP2 block)
Cc1ccc2[nH]c3c(=O)n(CC(=O)NCCCN(C)Cc4ccccc4)ncc3c2c1	none (no result: H9c2 TAG inh)
O=C(c1ccc(-c2ccc([N+](=O)[O-])cc2)o1)N1CCN(S(=O)(=O)c2cccs2)CC1	Arr AP2 block 65 (no result: Lipid droplet) | Arr-AP2 CP1 inactive | GST-FITC bead inactive
Cc1ccc(NC(=O)CSc2nc(-c3ccco3)cc(C(F)(F)F)n2)cc1C	none (no result: H9c2 TAG inh)
O=C(Nc1nc(-c2ccccc2)cs1)c1ccco1	none
COc1ccc(-c2cc(C(F)F)n3ncc(C(=O)Nc4cc(C)on4)c3n2)cc1	Arr AP2 block 103.5 (no result: GRK2 aptamer HTS) | Arr-AP2 CP1 inactive | GST-FITC bead inactive
O=C(O)/C=C\C(=O)Nc1ccc(OC(F)F)cc1	Arr AP2 block 54.4 | Arr-AP2 CP1 inactive | GST-FITC bead inactive
CC(C)CCn1cnc2c(sc3nc4c(cc32)CSC(C)(C)C4)c1=O	Arr AP2 block 104.5 (no result: H9c2 TAG inh) | Arr-AP2 CP1 inactive | GST-FITC bead inactive
Cc1ccccc1CC(=O)Nc1ccc2c(c1)CCC2	Arr AP2 block 59.5 (no result: H9c2 TAG inh) | Arr-AP2 CP1 inactive | GST-FITC bead inactive
O=c1c([N+](=O)[O-])cccn1Cc1cccc(Br)c1	none (no result: H9c2 TAG inh)
CN(C)c1ccc(-c2noc(C3CCN(S(=O)(=O)c4ccc(C(=O)O)cc4)CC3)n2)cc1	none (no result: H9c2 TAG inh, Lipid droplet)
CN=C1S/C(=C\c2ccc(SC)cc2)C(=O)N1C	none (no result: H9c2 TAG inh)
CCOCC(=O)Nc1ccc2c(c1)N(S(=O)(=O)c1cccs1)CCC2	Arr AP2 block 55.8 (no result: Lipid droplet) | Arr-AP2 CP1 inactive | GST-FITC bead inactive
O=C(CSc1nc2c([nH]c3ccccc32)c(=O)n1-c1ccc(F)cc1)NCc1ccco1	Arr AP2 block 100.9 | Arr-AP2 CP1 inactive | GST-FITC bead inactive
O=C(CCc1ccccc1Cl)Nc1ccc(S(=O)(=O)N2CCOCC2)cc1	Arr AP2 block 58.8 (no result: Lipid droplet) | Arr-AP2 CP1 inactive | GST-FITC bead inactive
Cc1ccc(-n2c(SCC(=O)Nc3cc(C)on3)nc3c([nH]c4ccccc43)c2=O)cc1	Arr AP2 block 91.8 | Arr-AP2 CP1 inactive | GST-FITC bead inactive
COc1ccc(CC(N)c2csc(NC(=O)NCCc3ccccc3)n2)cc1 (configuration not stated)	none (no result: B2AR ag, Arr AP2 block, GRK2 aptamer HTS, Lipid droplet, NTR1 ag)
CCn1cnc2c1c(=O)n(CC(=O)NCC(C)C)c(=O)n2Cc1ccccc1	none (no result: H9c2 TAG inh)
O=C(CNS(=O)(=O)c1ccccc1)OCC(=O)c1c[nH]c2ccccc12	Arr AP2 block 75.7 (no result: Lipid droplet) | Arr-AP2 CP1 inactive | GST-FITC bead inactive
O=c1[nH]c2ccc(NC(=S)Nc3ccccc3Cl)cc2[nH]1	Arr AP2 block 55.3 | Arr-AP2 CP1 inactive | GST-FITC bead inactive
CC(C)C[C@@H](CN=[N+]=[N-])N1CCN(C)CCC1=O	none (no result: Lipid droplet)
CC1CCN(C(=O)c2[nH]cnc2C(=O)Nc2ccccc2F)CC1	none (no result: B2AR ag, Arr AP2 block, GRK2 aptamer HTS, Lipid droplet, NTR1 ag)
CC(C)c1cc(CNC(=O)C2CCC(=O)N(Cc3ccccc3F)C2)on1 (configuration not stated)	none
CCOc1ccc(CNC(=O)CN2C(=O)C(c3ccccc3)Oc3cccnc32)cc1 (configuration not stated)	none (no result: H9c2 TAG inh)
Cn1nc(C(=O)N2CCN(c3ccc(Cl)cc3)CC2)c2c1-c1ccccc1S(=O)(=O)C2	Arr AP2 block 55.2 (no result: H9c2 TAG inh) | Arr-AP2 CP1 inactive | GST-FITC bead inactive
Cc1cc(C)n(-c2ccc(C(=O)NCC(=O)Nc3cc(Cl)ccc3Cl)cc2)n1	none (no result: Lipid droplet)
Brc1cnc(OCc2ccccc2)nc1OCc1ccccc1	none (no result: GRK2 aptamer HTS, Lipid droplet, NTR1 ag)
CC(=O)Nc1ccc(S(=O)(=O)N2CCN(c3ccc(C(C)=O)cc3)CC2)cc1	none (no result: B2AR ag, Arr AP2 block, GRK2 aptamer HTS, Lipid droplet, NTR1 ag)
O=C(COc1ccc2c3c(c(=O)oc2c1)CCCC3)NCCCN1CCOCC1	none (no result: H9c2 TAG inh)
COc1ccc(-c2nn(-c3ccccc3)cc2C(=O)O)cc1	none (no result: Lipid droplet)
CC(=O)c1ccc(NC(=O)C2C3C=CC(C3=C(c3ccccc3)c3ccccc3)C2C(=O)O)cc1 (configuration not stated)	Arr AP2 block 55.8 | Arr-AP2 CP1 inactive | GST-FITC bead inactive
CCN(CC)CCNc1ccc2nnc(CCNS(=O)(=O)c3ccc(C)cc3)n2n1	none (no result: H9c2 TAG inh)
CC(SCc1ccc(C(=O)O)o1)c1ccc(C(=O)O)o1 (configuration not stated)	none (no result: H9c2 TAG inh)
COc1cc(-c2c(C(C)=O)c(C)nc3c2C(=O)c2ccccc2-3)cc(OC)c1OC	Arr AP2 block 59.2 (no result: H9c2 TAG inh, GRK2 aptamer HTS) | Arr-AP2 CP1 inactive | GST-FITC bead inactive
